Experimental data from different studies.
Lines come from different studies, so protocols differ.
Organism: Enterococcus faecium

Compound	effect on	technique	strain	time	quantity	value
O=C(O)c1cccc(-n2c(/C=C/c3ccc(F)c(Cl)c3)nc3ccccc3c2=O)c1	microbial growth	broth dilution	NCTC7171		MIC	> 128 µg/mL
O=C(O)CCc1ccc(Oc2ccc(-c3noc(-c4ccc(O)cc4)n3)cc2)cc1	microbial growth	broth dilution		24 h	MIC	> 32 µg/mL
CNC(=O)c1cc(Oc2ccc(NC(=O)Nc3ccc(Cl)c(C(F)(F)F)c3)cc2)ccn1	microbial growth				MIC	> 100 µM
CN(C)CCc1ccc(Oc2ccc(-c3noc(-c4ccc(O)cc4)n3)cc2)cc1	microbial growth	broth dilution		24 h	MIC	4 µg/mL
O=C(Nc1ccc2c(c1)OC(F)(F)O2)Nc1ccc(Cl)c(C(F)(F)F)c1	microbial growth				MIC	1 µM
CC1CCN(CCCN2/C(=C/c3cc[n+](C)c4ccccc34)Sc3ccccc32)CC1.[I-]	microbial killing		ATCC700221		MBC	128 µg/mL
O=C(N[C@H](CO)[C@H](O)c1ccc([N+](=O)[O-])cc1)C(Cl)Cl	microbial growth	broth dilution	VRE		MIC	3.9 µg/mL
O=c1c2cnccc2nc(/C=C/c2ccc(Cl)cc2)n1-c1cccc(O)c1	microbial growth	broth dilution	NCTC7171		MIC	> 128 µg/mL
Cc1cc(/C=C2\Sc3ccccc3N2CCCN2CCC(C)CC2)c2ccccc2[n+]1C.[I-]	microbial killing		ATCC700221		MBC	> 64 µg/mL
O=C(O)COc1ccc(Oc2ccc(-c3noc(-c4ccc(O)cc4)n3)cc2)cc1	microbial growth	broth dilution		24 h	MIC	> 32 µg/mL
CC(=O)OCc1cccc(-n2c(/C=C/c3ccc(C#N)cc3)nc3ccccc3c2=O)c1	microbial growth	broth dilution	NCTC7171		MIC	> 128 µg/mL
